High-throughput results as filed in PubChem BioAssay.
PHOSPHO1 block: PHOSPHO1 (human) inhibition; recombinant PHOSPHO1, absorbance phosphatase assay; inhibition, % at 13.3 µM; 1.1% of 290,000 active; in the data active means inhibition above about 60%
Target sequence (Q8TCT1 whole entry, looked up): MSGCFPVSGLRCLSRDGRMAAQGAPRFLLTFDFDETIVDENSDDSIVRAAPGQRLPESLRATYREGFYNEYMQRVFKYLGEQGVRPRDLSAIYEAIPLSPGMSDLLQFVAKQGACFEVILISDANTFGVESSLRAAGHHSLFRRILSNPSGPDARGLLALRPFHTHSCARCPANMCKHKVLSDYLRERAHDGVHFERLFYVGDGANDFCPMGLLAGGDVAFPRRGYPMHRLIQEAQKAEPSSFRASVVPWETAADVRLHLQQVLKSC
HSF-1 act: increases HSF-1 driven luciferase reporter signal; NIH3T3-HGL HSF-1 luciferase reporter, MG132, 8 h; 100% = twice DMSO control signal; activation, % at 9 µM; 1.7% of 300,000 active; AID 504408;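 active means mean replicate activation of at least 50% with a set share of replicates each reaching 50%; inconclusive means only one of those two conditions met; inactive means mean below 50% and too few replicates reaching it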
AI-2 QS mod: modulates the Vibrio harveyi AI-2 quorum sensing system | Vibrio harveyi JMH597 AI-2 luminescence/OD600 ratio, 9 h; hits give low values; strain lacks LuxN and CqsS sensors; 0 = neutral-control median | activity change, % at 7.5 µM | 0.4% of 300,000 active; in the data active means activity change below about -75%, passing the limit was not always enough; inconclusive means no clear call, values can overlap the other calls;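 further: luminescence divided by OD600 gain over 9 h not by final OD600 alone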
ALR inh: human ALR oxidase inhibition via reduced H2O2 | P55789 | purified ALR, DTT oxidation, H2O2 HRP-luminol luminescence | inhibition, % (test concentration not listed) | 3.8% of 290,000 active | AID 485317;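 active means mean replicate inhibition above about 79%, with every replicate also reaching it, limit read from the data; inconclusive means only one of the two criteria met; inactive means mean below limit and not every replicate reaching it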
HSF1 inh: HSF1 inhibition; NIH3T3-HGL HSE-luciferase, MG132-induced, luminescence 8 h; hits give low values; activity change, negative = inhibition, % at 7.5 µM (by protocol); 0.77% of 300,000 active; AID 2098;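 active means more than half of replicate wells show activity change below -50%, luminescence cut by over half; inconclusive means some wells, but at most half, below -50%; inactive means no replicate well below -50%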;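 further: luciferase reports HSF-1 transcriptional activity via heat shock element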
core dimer inh: HCV core protein dimerization inhibition | TR-FRET GST/Flag-core106 dimerization, 1536-well | inhibition, % at 5 µM | 0.33% of 300,000 active | AID 1899;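 active means inhibition above the mean of all tested compounds plus 3 SD, set per screening campaign, cut at about 45% in these data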
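Assay system: Tagged HCV core106 pair (GST and Flag) | Buffer or medium: KF-containing HEPES buffer, pH 7.45, DTT, CHAPS, BSA | Also added: Eu donor and XL665 acceptor anti-tag antibodies | Dosing: One concentration, 5 µM, in 0.5% DMSO | Timing: 4 h at 22.5 °C | Technique: TR-FRET 671 and 617 nm emission | Repeats: Singlicate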
Hits are given with their value; – = inactive; ? = inconclusive; · = not tested or not shown. Sampled rows, rich in hits. Any-hit rate of the full collection: about 6.8%.

SMILES	PHOSPHO1 block	HSF-1 act	AI-2 QS mod	ALR inh	HSF1 inh	core dimer inh
CCOC(=O)C1=C(O)/C(=C\c2cc(C)n(-c3ccccc3F)c2C)N=C1C	–	–	–	–	–	–
COc1cc(C(=O)NCCSc2ccc(F)cc2)cc(OC)c1OC	–	65.6	–	–	–	–
C#CCOc1c(Cl)cc(/C=C2/C(=O)ON=C2C)cc1OCC	–	52	–	–	–	–
O=C(CN1CCN(c2ccccc2)CC1)N1CCN(c2ccccc2)CC1	–	–	–	99	–	–
CN(CCN1CCOCC1)Cc1nc(-c2ccccc2)no1	–	–	–	·	–	–
O=C(NCCN1CCOCC1)c1ccccc1OCc1ccccc1	·	·	·	–	·	·
CCn1c(-c2cc(-c3cccc(OC)c3)nc3ccccc23)n[nH]c1=S	92	–	–	–	–	–
CCOC(=O)C1CCN(C(=O)COc2ccc(Br)cc2C)CC1	–	–	–	–	–	–
CCOc1ccccc1Nc1nnc(SCC(=O)NC(Cc2c[nH]c3ccccc23)C(=O)O)s1 (configuration not stated)	–	–	–	–	–	–
Cc1csc2nc(CSc3nc4ccccc4o3)cn12	61	·	·	–	·	–
S=c1[nH]c(-c2ccccc2)cn1/N=C/c1ccncc1	70	–	–	–	–	–
COc1cc(/C=N/NC(=O)CC2(C)OCCCO2)ccc1OCc1ccc(Cl)cc1Cl	–	68	–	–	–	–
COC(=O)CN1C(=O)COc2ccc(S(=O)(=O)N3CCCCCC3)cc21	–	–	–	–	–	–
COc1ccc(CCNC(=O)c2ccc(SC)cc2OC)cc1	–	–	–	–	–	–
CCn1c(=O)n(CC)c2cc(N3CCCC3)c(NC(=O)c3ccc(F)cc3)cc21	–	–	–	100	–	–
CCNC(=O)N(CCOC)CC1CCCN(C2Cc3ccccc3C2)C1 (configuration not stated)	–	–	–	–	–	–
CSc1cccc(CN2CCC(n3nccc3NC(=O)C3CC3)CC2)c1	64	–	–	–	–	–
N#CCSCC(=O)Nc1ccc(Cl)cc1	–	–	–	99	–	–
O=C(NC(=S)NNC(=O)c1cccs1)c1ccccc1	–	–	–	98.5	–	–
NNc1nc2ccccc2nc1C(F)(F)F	–	–	–	–	–	–
COc1ccc(C(=O)O)cc1NC(=S)NC(=O)/C=C/c1ccc(C(C)C)cc1	–	–	–	97	–	–
CCc1c(C(=O)NNC(=S)Nc2ccc(S(=O)(=O)Nc3ncccn3)cc2)csc1C	–	–	–	98.0	–	–
COc1ccc(OC)c(CCNC(=O)Cn2nc(C)c3c(C)n(-c4ccccc4)nc3c2=O)c1	–	–	–	–	–	–
CN1CCN(CCC(=O)Nc2cccc(Br)c2)CC1	–	–	·	·	–	–
Cc1ccc(NC(=O)CCNS(=O)(=O)c2ccc3[nH]c(=O)oc3c2)cc1F	–	–	–	–	–	–
SMILES	PHOSPHO1 block	HSF-1 act	AI-2 QS mod	ALR inh	HSF1 inh	core dimer inh
CCN(C(=O)Cn1cnc2ccccc2c1=O)C1CCS(=O)(=O)C1 (configuration not stated)	·	–	–	–	–	–
CCCCCCNC(=O)CC(NS(=O)(=O)c1ccc(OC)cc1)C(C)C (configuration not stated)	–	–	–	–	–	–
Cc1ccc(C2CC2c2n[nH]c(=S)n2-c2ccc(Cl)cc2)cc1 (configuration not stated)	74	–	–	–	–	–
CC(=O)Nc1ccc(S(=O)(=O)NNc2cccc(C)c2)cc1	–	–	–	99	–	–
COCC(=O)Nc1cc(C(=O)Nc2ccccc2)ccc1Cl	–	–	–	–	–	–
O=C(CN(c1cccc(C(F)(F)F)c1)S(=O)(=O)c1ccc(Cl)c([N+](=O)[O-])c1)NCc1ccccc1Cl	–	66	–	–	–	–
COC(=O)c1ccc(CN2CCC(n3nccc3NC(=O)C3CCCC3)CC2)cc1	63	–	–	–	–	–
O=C(NCCc1cccc(C(F)(F)F)c1)C1CCC(=O)N(C2CC2)C1 (configuration not stated)	–	–	–	–	–	–
CCOC(=O)C1CCN(C(c2cc3ccc(C)c(C)c3[nH]c2=O)c2nnnn2C2CCCCC2)CC1 (configuration not stated)	86	–	–	–	–	–
COc1ccc(/C=N/Nc2nc3ccccc3s2)cc1O	–	–	–	·	–	·
N#C/C(=C\c1cc2ccccc2nc1N1CCCCC1)C(N)=O	–	·	·	93	·	–
